Screens (PubChem BioAssay)
Mdm2-MdmX inh: inhibitors of human Mdm2-MdmX association, primary screen, cell-based, luminescence, split luciferase, SaOS-2, uHTS | Protein Mdm4 (Homo sapiens) + E3 ubiquitin-protein ligase Mdm2 (Homo sapiens), … | SaOS-2 split-luciferase Mdm2/MdmX complementation | inhibition, % at 8 µM | actives 3% (n = 330,000);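 active = inhibition of at least 50% at 8 µM in the primary screen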
Target sequence (O15151 whole entry, looked up): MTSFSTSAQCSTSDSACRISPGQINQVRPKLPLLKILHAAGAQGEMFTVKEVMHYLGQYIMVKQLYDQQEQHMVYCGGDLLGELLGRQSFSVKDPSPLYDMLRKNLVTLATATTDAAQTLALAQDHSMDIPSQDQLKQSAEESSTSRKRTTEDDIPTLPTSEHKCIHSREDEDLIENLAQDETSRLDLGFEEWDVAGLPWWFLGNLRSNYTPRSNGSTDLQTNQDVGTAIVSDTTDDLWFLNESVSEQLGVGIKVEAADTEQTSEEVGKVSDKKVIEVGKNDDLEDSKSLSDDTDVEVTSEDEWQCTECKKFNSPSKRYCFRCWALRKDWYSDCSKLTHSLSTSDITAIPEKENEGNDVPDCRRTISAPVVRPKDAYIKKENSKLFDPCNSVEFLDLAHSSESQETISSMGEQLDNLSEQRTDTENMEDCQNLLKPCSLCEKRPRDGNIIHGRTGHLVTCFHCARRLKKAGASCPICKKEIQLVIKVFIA
Target sequence (Q00987 whole entry, looked up): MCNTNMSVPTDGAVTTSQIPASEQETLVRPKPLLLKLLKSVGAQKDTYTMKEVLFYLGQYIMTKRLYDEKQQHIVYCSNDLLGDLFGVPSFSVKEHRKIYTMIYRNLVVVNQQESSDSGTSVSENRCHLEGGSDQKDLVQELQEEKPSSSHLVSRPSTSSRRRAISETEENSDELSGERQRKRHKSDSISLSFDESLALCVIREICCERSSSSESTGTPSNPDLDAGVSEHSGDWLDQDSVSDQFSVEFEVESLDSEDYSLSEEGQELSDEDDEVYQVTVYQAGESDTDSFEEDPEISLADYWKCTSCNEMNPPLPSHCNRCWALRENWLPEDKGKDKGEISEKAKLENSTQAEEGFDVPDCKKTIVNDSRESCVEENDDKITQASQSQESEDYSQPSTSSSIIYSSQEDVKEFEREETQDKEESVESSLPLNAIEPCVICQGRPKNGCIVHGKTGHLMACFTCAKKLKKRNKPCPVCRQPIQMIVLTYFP
Calb FLC: C. albicans growth inhibition with fluconazole, primary screen, CaCi-2 strain, Alamar Blue fluorescence; actives 0.57% (n = 300,000); growth inhibition, % (concentration not given with the values); C. albicans CaCi-2 (fluconazole-resistant clinical isolate) + fluconazole, 48 h;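 active = growth inhibition above about 58% in most replicates, limit read from the data, passing the limit was not always enough; inconclusive = exactly half the replicates above a set limit; inactive = most replicates below a set limit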;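 also: all wells also contain fluconazole at 8 µg/ml as a sub-toxic cotreatment; 0% = median of DMSO wells and 100% = median of geldanamycin control wells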
CSC inhib: cancer stem cell viability inhibitors, primary screen, luminescence. cancer stem cell-like cells viability. inhibition, % at 7.5 µM. actives 1.1% (n = 300,000). AID 2717, 2010; in the data active = inhibition above about 75%; inconclusive = no clear call, values can overlap the other calls; tested in HMLE shEcad cells
Beta apoptosis: inhibitors of cytokine-induced beta cell apoptosis, primary screen, luminescence | INS-1E cytokine-induced death, ATP luminescence, 48 h; percent of positive-control rescue, neutral wells zero | protection from apoptosis, % (no concentration beside the values) | actives 0.8% (n = 300,000) | AID 435005, 2010;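 active = Every replicate reaches about 75%, or at least half do and their mean reaches it too, limit read from the data; inconclusive = At least half of replicates reach the limit but their mean does not; inactive = Under half of replicates reach the limit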;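 also: 0% = cytokine-treated negative control wells and 100% = positive control rescue; higher means more ATP so stronger rescue from cytokine killing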
NALP3 yeast inh: NALP3 inflammasome inhibitors in reconstituted yeast, primary screen, luminescence, uHTS. Yeast reconstituted NLRP3/ASC/caspase-1, beta-gal luminescence, 24 h. inhibition, % at 10 µM. actives 0.39% (n = 330,000). AID 2825, 2010;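 active = inhibition of 50% or more; inactive = inhibition below 50%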;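 also: plate controls were induced DMSO wells for no effect and uninduced yeast grown without galactose for full effect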
T cruzi repl: inhibitors of intracellular T. cruzi growth, primary screen, luminescence, NIH3T3 host cells; T. cruzi beta-gal in NIH3T3, 90 h; actives 1.4% (n = 300,000); inhibition, % (no concentration beside the values);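 active = mean inhibition across valid replicates above about 55%, limit read from the data; inconclusive = mean below that limit but half or more replicates reach it; inactive = mean below it, under half of replicates reach it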;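 also: signal also drops with host cell toxicity which is not excluded here; 0% = plate median of DMSO wells and 100% = zero luminescence signal; higher percent means less beta-gal luminescence so fewer parasites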
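System – NIH/3T3 host cells with β-galactosidase reporter T. cruzi · Doses – single 50 nL compound addition per well in DMSO · Reagent – 5000 T. cruzi trypomastigotes/well · Medium – Low-serum DMEM with 2% FBS · Timing – ≥90 h infection period, 3 h prior cell attachment · Evaluation – parasite load inhibition, % · Technique – GalScreen luminescence, 60 min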
An asterisk follows results filed as active; ? = inconclusive; · = not tested or not shown. Compounds with a hit are over-represented: about 5.3% of the library has one in this group of screens.

SMILES | Mdm2-MdmX inh | Calb FLC | CSC inhib | Beta apoptosis | NALP3 yeast inh | T cruzi repl
CCc1ccc(C(=O)COC(=O)[C@@H](NC(N)=O)[C@@H](C)CC)cc1 | 15.6 | -10.5 | -0.2 | -0.6 | 14.9 | 1.2
CC(O)[C@H]1CN=C(N)N1CCc1cc(C(F)(F)F)cc(C(F)(F)F)c1 (some centres not stated) | 20.9 | 3.0 | -9.3 | -4.7 | 19.6 | -1.9
Cc1cccc(Cl)c1NC(=S)N1CCN(c2ccc([N+](=O)[O-])cn2)CC1 | 20.2 | -1.6 | -8.3 | -1.7 | 9.1 | 3.4
O=C(Nc1ccccc1)NC1CCN(Cc2c(F)cccc2Cl)CC1 | -18.3 | -3.0 | 20.5 | 1.4 | 11.0 | 9.2
CC1(C)Cc2ccccc2C(N/N=C/c2ccc([N+](=O)[O-])cc2)=N1 | 23.5 | 74.5* | · | -3.8 | 9.8 | -3.3
O=C1c2cccc3cc([N+](=O)[O-])cc(c23)C(=O)N1/N=C/c1ccc(O)cc1O | -1.5 | 18.4 | 30.4 | 11.3 | -13.3 | 31.4
O=C(OCc1cc2ccccc2[nH]c1=O)c1cccs1 | 15.8 | -7.9 | 1.1 | -0.8 | 13.9 | -27.3
Cc1ccc2c(c1)-c1c(cnn1CC(=O)N1CCCN(Cc3ccccc3F)C1)CO2 | -23.2 | 2.0 | -22.4 | -8.7 | 4.1 | 9.9
O=c1c2cc(NC(=S)NCCCN3CCC(Cc4ccccc4)CC3)ccc2nc2n1CCCCC2 | 47.7 | 14.1 | 101.1* | -2.5 | 4.7 | 57.2*
COc1cccc(C(=O)OCC(=O)NC23CC4CC(CC(C4)C2)C3)c1 | 18.1 | · | -9.5 | -0.5 | 16.4 | ·
O=C(Nc1cccnc1)C1(F)C(F)(F)C(F)(F)C(F)(F)C(F)(F)C1(F)F | 4.1 | -16.6 | -9.3 | 109.5* | 12.0 | -14.9
CC(=O)c1c(O)c2ccccc2n(Cc2ccccc2)c1=O | 17.6 | -5.9 | 1.5 | -1.5 | 16.9 | 1.2
Cc1ccccc1NC(=S)N(Cc1cccnc1)Cc1ccccc1Cl | 6.1 | -8.0 | -4.0 | -8.8 | 6.4 | 76.0*
CC(C)C1C(c2ccccc2)N(C)C(c2ccccc2)CC1(O)c1ccccc1 (configuration not stated) | 30.5 | -6.5 | 130.8* | 44.7 | -9.1 | 58.0*
O=C(N/N=C/c1ccc([N+](=O)[O-])o1)c1ccccc1-n1cccc1 | -4.7 | -8.5 | -0.2 | 19.1 | 32.3 | 67.3*
COc1ccc(C(Nc2ccccn2)c2c(NC(=O)c3ccco3)sc(C)c2C)cc1 (configuration not stated) | 32.5 | 13.7 | 19.2 | -6.8 | 12.8 | 63.1*
CCCC(/C=C/c1ccc(OC(C)=O)cc1)=C1/c2ccccc2C(=O)N1c1ccccc1 | 33.3 | · | 112.0* | -3.4 | 1.6 | ·
CCOc1cccc(-c2c(C(=O)N/N=C(\C)c3ccccn3)nnn2-c2nonc2N)c1 | · | 82.0* | -11.7 | · | · | ?
N#C/C(C(=O)NCCc1ccccc1)=C1/N=C(NC(=O)c2cccs2)c2ccccc21 | 39.2 | -7.2 | 9.2 | 5.9 | 21.3 | -3.8
O=C(CCc1nnc2n(Cc3ccc(F)cc3)c(=O)c3ccccc3n12)NCCN1CCOCC1 | 13.9 | -1.5 | -7.1 | -0.1 | 5.8 | -5.7
CSCCC(NC(=O)c1ccc(Cl)c([N+](=O)[O-])c1)C(=O)N1CCN(C/C=C/c2ccccc2)CC1 (configuration not stated) | 36.3 | -7.3 | 16.2 | 2.4 | 26.9 | -13.0
Cc1ccc(Nc2nc(N)c([N+](=O)[O-])c(NCc3ccco3)n2)cc1C | -2.6 | -4.9 | 84.0* | 7.0 | 25.8 | 25.9
CN1CCN(C(=O)CCc2ccc(S(=O)(=O)NC3CCCCC3)cc2)CC1 | -1.4 | -16.7 | 9.1 | -7.7 | 8.1 | 58.9*
Cc1ccc(NC(=S)N2CCCCC2CO)cc1C (configuration not stated) | 8.9 | -23.8 | 12.2 | -4.0 | 27.4 | -19.8
Cc1cc(C)c(S(=O)(=O)c2ccc(F)cc2C)c(Cl)n1 | -2.8 | 1.8 | -3.3 | -4.4 | 5.7 | 55.2*
SMILES | Mdm2-MdmX inh | Calb FLC | CSC inhib | Beta apoptosis | NALP3 yeast inh | T cruzi repl
COC(=O)c1sc2nc(SCc3ccccc3C)n(N)c(=O)c2c1C | 35.3 | 1.7 | 3.1 | 7.3 | -7.6 | -12.2
CCN(CC)c1ccc(CN(C(=O)c2cc(OC)c(OC)c(OC)c2)C2CCS(=O)(=O)C2)cc1 (configuration not stated) | 3.4 | -11.4 | 14.6 | 5.2 | 6.7 | 5.9
Cn1nc([N+](=O)[O-])nc1Sc1ccc(Cl)cc1 | 3.1 | 2.9 | -5.3 | · | -1.4 | 68.6*
CCNC(=S)NNC(=O)c1cc(-c2cccc(OC)c2)nc2ccccc12 | 0.8 | 22.1 | 4.9 | 11.9 | 14.9 | 6.7
NC(=S)N=Nc1c(O)n(CCCl)c2ccc(Br)cc12 | 24.7 | -4.7 | 19.6 | 19.3 | 7.6 | 24.9
COc1ccc(-c2nc(C(N)=O)c3[nH]c(=O)n(-c4ccccc4OC)c3n2)c(OC)c1 | 2.5 | 1.7 | 13.5 | -2.6 | -4.1 | -1.5
Cc1ccc(C(=O)COC(=O)c2cccc(NC(=O)c3ccc([N+](=O)[O-])cc3[N+](=O)[O-])c2)cc1 | -32.6 | 5.1 | 15.0 | 7.9 | 22.2 | 70.6*
CCCCCc1ccc(-c2cn(Cc3ccc(C)cc3)nn2)cc1 | -8.6 | -10.0 | -4.6 | 4.4 | 8.1 | -20.3
Clc1ccc(-c2nnc(SCc3cn4ccsc4n3)n2CC2CCCO2)cc1 (configuration not stated) | 28.1 | 6.2 | -13.8 | -4.5 | 8.1 | 19.5
COC(=O)C1=C(C)N(Cc2ccccc2)C(=NCCc2ccccn2)N[C@H]1c1cccc(F)c1 | 33.5 | -10.9 | -3.3 | -1.4 | 17.2 | 25.7
O=c1cc(-c2ccco2)oc2c1ccc1ccccc12 | 29.8 | -3.7 | 7.7 | -0.3 | 16.9 | 13.9
Cc1ccc(OCC(=O)c2cc(C)n(-c3cc(C)on3)c2C)c([N+](=O)[O-])n1 | 28.3 | · | · | · | 17.6 | ·
CCN(CC)C(=O)c1ccc(S(=O)(=O)N2CCC(c3nc4ccccc4s3)CC2)cc1 | 5.9 | -9.6 | 14.8 | 99.8* | 17.9 | 9.5
O=[N+]([O-])c1ccc(COc2ccc(-c3[nH]ncc3-c3ccccc3)c(O)c2)cc1 | 26.6 | -1.0 | 118.4* | 24.7 | 21.3 | 6.2
CC(C)(c1ccccc1)c1ccc(OCCCN2CCNCC2)cc1 | 46.7 | -2.2 | 79.9* | 9.3 | 29.3 | 64.3*
COc1ccc([N+](=O)[O-])cc1NC(=O)COC(=O)c1ccccc1O | 23.0 | -6.8 | -9.5 | 2.6 | -3.2 | -8.2
Cc1cccc(NC(=O)NC2CCCCCCC2)c1 | -29.1 | 124.0* | 1.2 | -0.5 | 25.0 | ·
CCCCCCCCCCCCN1[C@@H](CC(=O)OC)c2cc(F)ccc2S1(=O)=O | 11.3 | 1.0 | 5.5 | 7.3 | 16.3 | 20.6
Cc1cc(C)c(S(=O)(=O)c2ccccc2Cl)c(Cl)n1 | -10.9 | -4.4 | 16.4 | -4.0 | 15.7 | 54.9*
Cc1ccc2cc(/C=C(\C#N)C(N)=O)c(N3CCCCC3)nc2c1 | -3.8 | 6.5 | 14.2 | -8.3 | 16.7 | -6.7
Cc1ccc(/C(N)=N/OC(=O)c2cccc(F)c2)cc1 | -59.1 | -8.2 | 3.7 | -4.7 | 8.7 | -14.1
O=C(CN1CCCCC1)NC(=O)NC1CCCC1 | 19.7 | -9.3 | -16.9 | -0.3 | 13.2 | 0.1
